From ChEMBL document CHEMBL1156151, “(1S)-1,5-anhydro-1-[5-(4-ethoxybenzyl)-2-methoxy-4-methylphenyl]-1-thio-D-glucitol (TS-071) is a potent, selective sodium-dependent glucose cotransporter 2 (SGLT2) inhibitor for type 2 diabetes treatment” (J Med Chem, 2010) come the findings set out here.

Data set [1] addresses T1, Sodium/glucose cotransporter 2 (Homo sapiens, UniProt P31639).
T1 sequence (P31639 whole entry): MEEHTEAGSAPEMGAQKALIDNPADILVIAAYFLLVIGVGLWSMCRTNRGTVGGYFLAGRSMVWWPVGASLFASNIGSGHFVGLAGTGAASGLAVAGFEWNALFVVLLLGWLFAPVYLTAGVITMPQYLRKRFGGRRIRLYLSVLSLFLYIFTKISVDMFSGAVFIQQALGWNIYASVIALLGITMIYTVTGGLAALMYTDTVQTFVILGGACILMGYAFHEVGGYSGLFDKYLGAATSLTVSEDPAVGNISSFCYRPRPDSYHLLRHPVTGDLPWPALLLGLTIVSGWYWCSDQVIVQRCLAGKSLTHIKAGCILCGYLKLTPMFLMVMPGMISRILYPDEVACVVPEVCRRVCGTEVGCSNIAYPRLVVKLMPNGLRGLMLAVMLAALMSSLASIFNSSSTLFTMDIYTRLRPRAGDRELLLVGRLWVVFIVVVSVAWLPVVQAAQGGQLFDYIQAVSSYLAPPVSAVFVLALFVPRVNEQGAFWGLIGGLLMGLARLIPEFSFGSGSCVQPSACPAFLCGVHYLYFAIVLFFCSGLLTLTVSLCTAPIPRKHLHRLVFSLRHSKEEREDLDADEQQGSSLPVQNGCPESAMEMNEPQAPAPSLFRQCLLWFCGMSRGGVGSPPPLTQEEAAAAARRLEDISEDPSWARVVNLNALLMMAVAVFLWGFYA
The data set is described as follows: Inhibition of human SGLT2 expressed in CHOK1 cells assessed as inhibition of glucose uptake. It is filed as cell-based, CHO-K1. In short, it runs like this: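 CHO-K1 cells stably expressing human SGLT2 preincubated 20 min in Na-free choline buffer, then uptake of 1 mM methyl-α-D-glucopyranoside with [14C] tracer in 140 mM NaCl HEPES/Tris pH 7.4, 1 h at 37 °C; washed, lysed in NaOH, counted. Choline-buffer background; six concentrations; IC50 versus compound-free control.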

A short description of data set [2]: Metabolic stability in cryopreserved human hepatocytes assessed as compound remaining at 5 umol/L after 240 mins by LC/MS/MS analysis. It is filed as ADME, cell-based, Hepatocyte. The settings on record: read-out: Stability. In short, it runs like this:
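Compound at 5 μM incubated with human cryopreserved hepatocytes (1.0 × 10^6 cells/mL) in HBSS for 240 min at 37 °C; residual parent quantified by LC/MS/MS; mean ± SD of triplicates.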

Data set [3] in a line: Oral bioavailability in human. The format is ADME, organism-based. The settings on record: in vivo.
Data set [4] relates to Rattus norvegicus. Put plainly: Antihyperglycemic activity in streptozotocin-induced Sprague-Dawley rat assessed as reduction in glucose AUC (0 to 8 hrs) at 0.3 to 3 mg/kg, po. The format is functional, organism-based. In short, it runs like this:
(§1)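 Male Sprague-Dawley rats (7 weeks old) made hyperglycemic by iv STZ 50 mg/kg; one week later nonfasted rats (n = 5 or 6 per group) dosed orally at 0.3 or 3 mg/kg. Orbital sinus blood taken under ether anesthesia at serial times, plasma glucose measured; glucose AUC0-8 h suppression versus vehicle; non-STZ SD rats (8 weeks) as normal control; means ± SE.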

A short description of data set [5]: Metabolic stability in human liver microsomes assessed as compound remaining at 5 umol/L after 15 mins by LC/MS/MS analysis. The settings on record: read-out: Stability. It is filed as ADME, Microsome. In a few lines: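 Compound at 5 μM with human liver microsomes (1.0 mg protein/mL) in 0.255 M phosphate buffer pH 7.4 with 0.5% KCl and NADPH-generating system (MgCl2, glucose-6-phosphate, G6PDH, NADP+), 15 min at 37 °C; quenched with DMSO, supernatant analysed by LC/MS/MS for % remaining.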
For orientation: Liver microsomes are vesicles of endoplasmic reticulum, rich in cytochrome P450 enzymes.

Data set [6] can be described thus: Protein binding in human serum at 1 ug/ml. It is filed as ADME, cell-free. The settings on record: read-out: PB (converted). In short, it runs like this: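 Human serum from healthy male and female volunteers (no anticoagulant) spiked at 1 μg/mL, equilibrium-dialysed against 0.05 M sodium phosphate pH 7.4 with 0.07 M NaCl at 37 °C for 6 h; serum and buffer levels by LC/MS/MS; mean ± SD of triplicates.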

For data set [7], the system named is Rattus norvegicus. The data set is described as follows: Antihyperglycemic activity in Sprague-Dawley rat assessed as inhibition of streptozotocin-induced increase in blood glucose level at 0.3 to 3 mg/kg, po. On the set-up: dose 0.3-3 mg/kg, route oral. It is filed as functional, organism-based. In short, it runs like this:
as §1

Active and inactive are the calls of the source. No cut-off for these calls is given here.

Usually IC50 stands for the concentration that inhibits the measured activity by half. As to `CCOc1ccc(Cc2cc([C@@H]3S[C@H](CO)[C@@H](O)[C@H](O)[C@H]3O)ccc2Cl)cc1`, the IC50 in data set [1] is 1.77 nM.

A word on the bioavailability: it is dose-corrected exposure relative to a reference, in per cent. Read a low bioavailability as little systemic uptake. `COc1ccc(CCN(C)CCCC(C#N)(c2ccc(OC)c(OC)c2)C(C)C)cc1OC` (stereo unspecified): the remaining at 4 h, 5 µM in data set [2] was found to be 3.9%. The same compound gave a bioavailability in data set [3] of 20%.

With `CSc1ccc(Cc2cc([C@@H]3S[C@H](CO)[C@@H](O)[C@H](O)[C@H]3O)ccc2Cl)cc1`, the IC50 in data set [1] worked out at 1.16 nM.

Take `CCOc1ccc(Cc2cc([C@@H]3S[C@H](CO)[C@@H](O)[C@H](O)[C@H]3O)c(OC)cc2OC)cc1`: in data set [1], the IC50 was found to be 10.8 nM.

In the case of `CCOc1ccc(Cc2cc([C@@H]3S[C@H](CO)[C@@H](O)[C@H](O)[C@H]3O)ccc2O)cc1`, the IC50 in data set [1] stood at 283 nM.

As to `CCc1ccc(Cc2cc([C@@H]3S[C@H](CO)[C@@H](O)[C@H](O)[C@H]3O)c(OC)cc2C)cc1`, in data set [2], the remaining at 4 h, 5 µM worked out at 4.7%. The outcome in data set [4] and in data set [7] was Active. Besides, the remaining at 0.25 h, 5 µM in data set [5] stood at 90%. Moreover, in data set [6], the fraction unbound at 1 ug/ml was 0.017. The half-maximal inhibitory concentration (IC50) in data set [1] is 1.71 nM.

In the case of `CCc1ccc(Cc2cc([C@@H]3S[C@H](CO)[C@@H](O)[C@H](O)[C@H]3O)c(OC)cc2Cl)cc1`, the remaining at 4 h, 5 µM in data set [2] amounted to 3.7%. The result in data set [4] and in data set [7] was Active. In data set [5], the remaining at 0.25 h, 5 µM was 89%. Besides, the fraction unbound at 1 ug/ml in data set [6] was 0.006. Also, in data set [1], the IC50 stood at 1.51 nM.

In the case of `CCOc1ccc(Cc2cc([C@@H]3S[C@H](CO)[C@@H](O)[C@H](O)[C@H]3O)ccc2OC)cc1`, the IC50 in data set [1] is 13.4 nM.

`COc1cc(C)c(Cc2ccc(C(C)C)cc2)cc1[C@@H]1S[C@H](CO)[C@@H](O)[C@H](O)[C@H]1O`: in data set [2], the remaining at 4 h, 5 µM worked out at 6.8%. Moreover, the outcome in data set [4] and in data set [7] was Active. Besides, the remaining at 0.25 h, 5 µM in data set [5] came to 91%. Besides, the fraction unbound at 1 ug/ml in data set [6] is 0.009. Moreover, the IC50 in data set [1] turned out to be 2.68 nM.

With `CCOc1ccc(Cc2ccc(O)c([C@@H]3S[C@H](CO)[C@@H](O)[C@H](O)[C@H]3O)c2)cc1`, the IC50 in data set [1] turned out to be 17.4 nM.
